For data set [1], the target named is T1, Cytochrome P450 1A2 (Homo sapiens, UniProt P05177).
T1 sequence (P05177 whole entry): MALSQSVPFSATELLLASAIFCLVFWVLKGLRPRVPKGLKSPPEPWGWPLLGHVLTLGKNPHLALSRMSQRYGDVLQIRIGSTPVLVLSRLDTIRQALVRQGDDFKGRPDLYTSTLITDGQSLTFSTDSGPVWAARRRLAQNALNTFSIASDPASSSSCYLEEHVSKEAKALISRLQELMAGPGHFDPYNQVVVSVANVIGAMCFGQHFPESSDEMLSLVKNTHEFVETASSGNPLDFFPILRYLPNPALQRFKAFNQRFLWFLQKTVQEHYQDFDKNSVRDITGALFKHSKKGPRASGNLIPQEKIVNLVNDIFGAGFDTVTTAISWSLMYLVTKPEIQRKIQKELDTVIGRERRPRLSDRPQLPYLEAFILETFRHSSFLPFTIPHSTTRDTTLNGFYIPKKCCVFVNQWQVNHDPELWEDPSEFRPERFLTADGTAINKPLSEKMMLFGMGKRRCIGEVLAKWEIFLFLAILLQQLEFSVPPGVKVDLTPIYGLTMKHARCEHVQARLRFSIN
Description: (§1) Time-dependent inhibition of human microsomal CYP1A2-dependent methoxyresorufin-O-demethylase activity by spectrofluorimetric analysis in presence of NADPH regenerating solution. Summed up: (§2)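 1A2 MROD run with NADPH at 0.0125, 0.025, 0.05 and 0.1 µM inhibitor, product monitored continuously over 6 min. Activity at different times came from first derivatives of product curves, expressed as % of control remaining. KI and limiting kinact were derived from the resulting linear plot.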

For data set [2], the target named is T2, Cytochrome P450 1A1 (Homo sapiens, UniProt P04798).
T2 sequence (P04798 whole entry): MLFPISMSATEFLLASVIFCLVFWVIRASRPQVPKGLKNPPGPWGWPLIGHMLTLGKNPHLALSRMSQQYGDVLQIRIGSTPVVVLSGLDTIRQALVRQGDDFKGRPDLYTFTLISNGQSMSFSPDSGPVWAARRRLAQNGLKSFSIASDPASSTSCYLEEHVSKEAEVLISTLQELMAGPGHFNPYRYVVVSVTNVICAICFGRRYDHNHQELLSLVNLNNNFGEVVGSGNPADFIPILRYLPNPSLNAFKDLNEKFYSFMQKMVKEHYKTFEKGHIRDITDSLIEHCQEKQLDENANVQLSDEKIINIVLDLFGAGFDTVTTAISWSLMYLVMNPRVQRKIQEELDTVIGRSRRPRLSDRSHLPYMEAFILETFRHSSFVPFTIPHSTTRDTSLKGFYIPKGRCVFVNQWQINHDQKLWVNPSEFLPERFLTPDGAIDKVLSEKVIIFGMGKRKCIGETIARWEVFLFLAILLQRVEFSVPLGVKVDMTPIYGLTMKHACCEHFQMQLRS
Briefly: Inhibition of human microsomal CYP1A1-dependent ethoxyresorufin-O-deethylase activity by spectrofluorimetric analysis in presence of NADPH regenerating solution. Summed up:
(§3)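 Microsomal P450 (final 5 nM) in 0.1 M potassium phosphate pH 7.6 with MgCl2 at 37 °C. Substrate final 5 µM: ethoxyresorufin for 1A1/1B1, methoxyresorufin for 1A2. […] Ki was taken as the x-intercept of Dixon plots (1/v0 vs [I]). Mean ± SD of three independent experiments. Selectivity ratios are ratios of these Ki.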

For data set [3], the target named is T1, Cytochrome P450 1A2. Briefly: Inhibition of human microsomal CYP1A2-dependent methoxyresorufin-O-demethylase activity by spectrofluorimetric analysis in presence of NADPH regenerating solution. The essentials: (§4)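 Microsomal P450 (final 5 nM) in 0.1 M potassium phosphate pH 7.6 with MgCl2 at 37 °C. Substrate final 5 µM: ethoxyresorufin for 1A1/1B1, methoxyresorufin for 1A2. Ki was taken as the x-intercept of Dixon plots (1/v0 vs [I]). Mean ± SD of three independent experiments. Selectivity ratios are ratios of these Ki.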

Data set [4] is filed under the species Homo sapiens. Briefly: Selectivity ratio of Ki for human microsomal CYP1A1 to Ki for human microsomal CYP1A2. The essentials:
as §3

The species entered for data set [5] is Homo sapiens. Description: Selectivity ratio of Ki for human microsomal CYP1B1 to Ki for human microsomal CYP1A2. Summed up: as §3
In data set [6] the target is T3, Cytochrome P450 1B1 (Homo sapiens, UniProt Q16678).
T3 sequence (Q16678 whole entry): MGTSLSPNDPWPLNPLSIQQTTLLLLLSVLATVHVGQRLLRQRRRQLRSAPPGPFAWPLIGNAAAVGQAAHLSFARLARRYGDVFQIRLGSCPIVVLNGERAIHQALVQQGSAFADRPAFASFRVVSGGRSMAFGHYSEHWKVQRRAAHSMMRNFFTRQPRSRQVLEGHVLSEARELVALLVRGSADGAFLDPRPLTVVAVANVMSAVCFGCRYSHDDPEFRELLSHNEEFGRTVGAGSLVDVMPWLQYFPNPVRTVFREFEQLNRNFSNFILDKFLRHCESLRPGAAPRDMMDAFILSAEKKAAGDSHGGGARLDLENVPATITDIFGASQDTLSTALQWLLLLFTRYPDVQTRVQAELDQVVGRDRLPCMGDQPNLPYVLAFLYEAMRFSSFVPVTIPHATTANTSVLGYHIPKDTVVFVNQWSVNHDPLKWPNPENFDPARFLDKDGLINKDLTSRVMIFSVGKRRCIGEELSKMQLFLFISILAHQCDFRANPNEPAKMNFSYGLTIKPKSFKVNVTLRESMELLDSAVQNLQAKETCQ
Description: Inhibition of human microsomal CYP1B1-dependent ethoxyresorufin-O-deethylase activity by spectrofluorimetric analysis in presence of NADPH regenerating solution. Summed up:
as §4

In data set [7] the target is T1, Cytochrome P450 1A2. Briefly: Inhibition of CYP1A2-dependent methoxyresorufin-O-demethylase activity in human HepG2 cells at 10^-5 M preincubated for 24 hrs followed by substrate addition measured at 10, 30, 60 mins by fluorescence assay. It is filed as cell-based. The following applies: hepg2, 1 h, 10 µM. Summed up:
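HepG2 cells (DMEM, 10% FBS) were plated at 2 × 10^5 per well overnight. They were exposed 24 h to compound (final 10^-4 to 10^-7 M) in DMSO, with βNF 10^-5 M as positive control. Cells were PBS-washed and given medium with 5 × 10^-6 M methoxyresorufin. Resorufin fluorescence (ex 535/em 585 nm) was read at 10, 30 and 60 min. Triplicate, three independent runs, unpaired t test versus DMSO.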

In data set [8] the target is T3, Cytochrome P450 1B1. Briefly: Inhibition of human microsomal CYP1B1-dependent ethoxyresorufin-O-deethylase activity at 10 nM preincubated for 5 mins followed by NADPH regenerating solution and substrate addition measured over 6 mins by spectrofluorimetric analysis. The note with it: 0.1 h, 0.01 µM. The essentials: (§5)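 Microsomal P450 in 0.1 M potassium phosphate pH 7.6 with MgCl2 and 10 nM inhibitor in DMSO, 2 mL final. Preincubated 5 min at 37 °C either with NADPH-regenerating solution, or without it, with NADPH then added at start. Reaction started with ethoxyresorufin (final 5 µM). Resorufin formation followed 6 min at 37 °C.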

Data set [9] deals with T4, CYP1A2 (Homo sapiens, UniProt P05177).
T4 sequence (P05177 whole entry): T1 sequence (P05177 whole entry)
Described as §1. The following applies: human microsomal CYP1A2, probe methoxyresorufin (O-demethylation). The essentials: as §2

Data set [10] has as its target T3, Cytochrome P450 1B1. Description: Inhibition of human microsomal CYP1B1-dependent ethoxyresorufin-O-deethylase activity at 10 nM measured over 6 mins by spectrofluorimetric analysis in absence of NADPH regenerating solution. The note with it: 0.1 h, 0.01 µM. Summed up:
as §5

Data set [11] addresses T2, Cytochrome P450 1A1. Description: Inhibition of human microsomal CYP1A1-dependent ethoxyresorufin-O-deethylase activity at 10 nM preincubated for 5 mins followed by NADPH regenerating solution and substrate addition measured over 6 mins by spectrofluorimetric analysis. The note with it: 0.1 h, 0.01 µM. Summed up: as §5
In data set [12] the target is T1, Cytochrome P450 1A2. Description: Inhibition of human microsomal CYP1A2-dependent methoxyresorufin-O-demethylase activity at 10 nM measured over 6 mins by spectrofluorimetric analysis in absence of NADPH regenerating solution. The note with it: 0.1 h, 0.01 µM.
In data set [13] the target is T2, Cytochrome P450 1A1. Description: Inhibition of human microsomal CYP1A1-dependent ethoxyresorufin-O-deethylase activity at 10 nM measured over 6 mins by spectrofluorimetric analysis in absence of NADPH regenerating solution. The note with it: 0.1 h, 0.01 µM. The essentials: as §5
Data set [14] has as its target T4, CYP1A2. Briefly: Inhibition of human microsomal CYP1A2-dependent methoxyresorufin-O-demethylase activity at 10 nM preincubated for 5 mins followed by NADPH regenerating solution and substrate addition measured over 6 mins by spectrofluorimetric analysis relative to control. The following applies: human microsomal CYP1A2, probe methoxyresorufin (O-demethylation).

As a reminder, the pKi is the Ki on a negative log10 scale, so that one unit is a factor of ten. As usually defined, the kinact is the rate constant of inactivation at saturating inhibitor. For orientation: inhibition means the drop in the measured response relative to a control, in per cent. A high value points to a strong effect.

pKi: −log10 of the molar value.

`O=c1cc(-c2ccccc2)c2ccc3c(c2o1)OCO3`: the TDI result in data set [1] is recorded as “Not Active”. Also, the pKi was less than 3.70 in data set [2] and 5.45 in data set [3].
With `Cc1cc2c(ccc3c(-c4ccccc4)cc(=O)oc32)o1`, the results for the Ratio Ki in [4] and in data set [5] were 2.4 and 0.9, respectively. For the same compound, the pKi in data set [6] is 5.34; in data set [2], 4.92; in [3] it was 5.30. Moreover, the TDI result in data set [1] was “Not Active”.
As to `O=c1cc(-c2ccccc2)oc2c3c(ccc12)OCO3`, the Ratio Ki in [4] was 14; in data set [5], 5.3. Further, the pKi is 6.32 in data set [6], 5.91 in [2] and 7.05 in data set [3].
With `Cc1cc2c(ccc3c(-c4ccccc4)c(C)c(=O)oc32)o1`, the Ratio Ki in data set [4] was 3.1; in data set [5], 6.1. For the same compound, the results for the pKi in data set [6], in data set [2] and in [3] were 4.65, 4.94 and 5.43, respectively. The TDI result in [1] is given as “Not Active”.
For `Cc1nc2c([nH]1)c(=O)n(C)c(=O)n2Cc1ccco1` [FURAFYLLINE], the pKi in [6] and in [2] was less than 3.70 in each case.
Regarding `Cc1cc2c(ccc3c(C(F)(F)F)cc(=O)oc32)o1`, the Ratio Ki in [4] is 45; in [5], 35. Further, the figures for the pKi in data set [6], in [2] and in data set [3] were 4.33, 4.22 and 5.87, respectively. Moreover, in data set [1], the TDI result is on record as “Not Active”.
For the compound `O=c1cc(-c2ccccc2)oc2ccc3ccccc3c12` [BETA-NAPHTHOFLAVONE], the “inhibition (INH)” value in data set [7] is listed as “Not Active”.
Turning to `O=c1cc(-c2ccccc2)oc2c1ccc1ccccc12` [ALPHA-NAPHTHOFLAVONE], the pKi in data set [2] was 7.35.
For the compound `O=c1cc(-c2ccccc2)oc2c1ccc1ncccc12`, the Ratio Ki in [4] was 0.5; in [5] it was 1.8. The pKi is 6.92 in data set [6], 7.40 in data set [2] and 7.12 in [3].
Turning to `O=c1cc(-c2ccccc2)oc2c3c(cc(O)c12)OCC=C3`, the pKi is 8.25 in data set [6] and 6.96 in data set [2].
For the compound `Cc1cc(=O)oc2c3c(ccc12)OCC=C3`, the Ratio Ki stood at 73 in data set [4] and 7.9 in data set [5]. In addition, the figures for the pKi in data set [6], in data set [2] and in data set [3] were 4.92, 3.96 and 5.82, respectively. The TDI entry in data set [1] is on record as “Not Active”.
Regarding `Cc1cc(=O)oc2c1ccc1ncccc12`, the Ratio Ki amounted to 7.1 in data set [4] and 3.3 in [5]. Besides, the pKi in data set [6] was 4.33; in data set [2], 4.00; in data set [3], 4.85. In addition, in [1], the TDI result is “Not Active”.
Turning to `O=c1cc(-c2ccccc2)oc2c3c(ccc12)OCC=C3`, in data set [2], the pKi was 6.57.
Take `O=c1cc(-c2ccccc2)c2ccc3c(c2o1)C=CCO3`: the Ratio Ki in data set [4] is 20; in data set [5] it was 3.9. Further, the pKi in data set [6] was 5.30; in [2], 4.60; in data set [3] it was 5.89. In addition, the TDI entry in data set [1] was “Not Active”.
With `Cc1cc2c(ccc3c(C)cc(=O)oc32)o1`, the Ratio Ki in data set [4] was 33; in data set [5], 6.5. Besides, the pKi in [6] is 5.13; in [2], 4.42; in data set [3], 5.94. The TDI entry in data set [1] was “Not Active”.
As to `Cc1c(-c2ccccc2)c2ccc3c(c2oc1=O)C=CCO3`, the Ratio Ki in data set [4] was 11; in data set [5] it was 12. The pKi in data set [6] is 4.67; in data set [2], 4.74; in data set [3], 5.76. In addition, in data set [1], the TDI entry is on record as “Not Active”.
As for `Cc1cc2c(cc(O)c3c(=O)cc(-c4ccccc4)oc32)o1`, the Ratio Ki in [4] was found to be 11; in [5], 2.3. Besides, the “inhibition (INH)” value is “Not Active” in data set [8]; “Not Active” in data set [10]; “Not Active” in data set [11]; “Active” in data set [12]; “Not Active” in data set [13]. In addition, the pKi in data set [6] was 7.00; in data set [2], 6.33; in data set [3], 7.36. In [9], the kinact was 0.00433 s⁻¹. Besides, the inhibition at 0.1 h, 0.01 µM in [14] is more than 90%.

For the origin of these results see ChEMBL document CHEMBL3600302, “A Ligand-Based Drug Design. Discovery of 4-Trifluoromethyl-7,8-pyranocoumarin as a Selective Inhibitor of Human Cytochrome P450 1A2” (J Med Chem, 2015).
